These results are taken from ChEMBL document CHEMBL3044755, “5-Methyl-1,2,3-thiadiazoles synthesized via ugi reaction and their fungicidal and antiviral activities” (J Agric Food Chem, 2010).

Usually inhibition stands for the drop in the measured response relative to a control, in per cent. The low end stands for a weak effect, the high end for a strong effect.

What all share (type): functional
Test [1] deals with Rhizoctonia solani. In words: Fungicidal activity against Rhizoctonia solani at 50 ug/ml by growth inhibition method. The note with it: read-out: GI. Summed up:
(§1)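 Mycelial growth inhibition on potato dextrose agar. The panel covered Alternaria solani, Botrytis cinerea, Cercospora arachidicola, C. beticola, Colletotrichum lagenarium, Fusarium oxysporum, Gibberella zeae, Puccinia triticina, Phytophthora infestans, Physalospora piricola, Pellicularia sasakii and Rhizoctonia solani.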

Test [2] concerns Puccinia triticina. In words: Fungicidal activity against Puccinia triticina at 50 ug/ml by growth inhibition method. The note with it: read-out: GI. An outline of the steps: as §1
Test [3] deals with Thanatephorus cucumeris. Kind of test: Fungicidal activity against Thanatephorus cucumeris at 50 ug/ml by growth inhibition method. The conditions noted are these: read-out: GI. Summed up:
as §1

Test [4] relates to Botryosphaeria berengeriana. In words: Fungicidal activity against Botryosphaeria berengeriana at 50 ug/ml by growth inhibition method. The note with it: read-out: GI. Summed up:
as §1

Test [5] relates to Phytophthora infestans. In words: Fungicidal activity against Phytophthora infestans at 50 ug/ml by growth inhibition method. The conditions noted are these: read-out: GI. An outline of the steps: as §1
Test [6] has as its system Fusarium graminearum. In words: Fungicidal activity against Fusarium graminearum at 50 ug/ml by growth inhibition method. The conditions noted are these: read-out: GI. An outline of the steps:
as §1

The test system of test [7] is Colletotrichum lagenaria. Kind of test: Fungicidal activity against Colletotrichum lagenaria at 50 ug/ml by growth inhibition method. The note with it: read-out: GI. Summed up: as §1
Test [8] deals with Cercospora beticola. In words: Fungicidal activity against Cercospora beticola at 50 ug/ml by growth inhibition method. The conditions noted are these: read-out: GI. Summed up: as §1
For test [9], the system named is Mycosphaerella arachidis. In words: Fungicidal activity against Mycosphaerella arachidis at 50 ug/ml by growth inhibition method. The note with it: read-out: GI. An outline of the steps: as §1
Test [10] deals with Alternaria solani. In words: Fungicidal activity against Alternaria solani at 50 ug/ml by growth inhibition method. The conditions noted are these: read-out: GI. Summed up:
as §1

Test [11] has as its system Tobacco mosaic virus. In words: In vitro antiviral activity against Tobacco mosaic virus (TMV) infected tobacco leaves at 100 ug/ml.
Test [12] deals with Tobacco mosaic virus. Kind of test: In vitro antiviral activity against Tobacco mosaic virus (TMV) infected tobacco leaves at 500 ug/ml.

As to `Cc1ccc(N(C(=O)c2nnsc2C)C(C(=O)NC(C)C)c2cccc(F)c2)cc1F` (stereo not drawn), the inhibition of growth at 50 µg/mL in [1] amounted to 43%; in test [2] it was 0%; in [3] it was 0%; in test [4], 0%; in test [5] it was 19%; in test [6], 5%. Further, the inhibition of growth at 50 µg/mL in [7] worked out at 57%; in test [8] it was 25%; in test [9] it was 27%; in [10], 44%. In addition, the inhibition at 100 µg/mL in test [11] worked out at 50%. The molecule further returned an inhibition at 500 µg/mL in [12] of 30%.

With `Cc1ccc(N(C(=O)c2nnsc2C)C(C(=O)NC(C)C)c2ccc(C(F)(F)F)cc2)cc1F` (stereo not drawn), the inhibition of growth at 50 µg/mL stood at 15% in test [1]; 0% in [2]; 11% in test [3]; 0% in test [4]; 25% in test [5]; 0% in [6]. Besides, the inhibition of growth at 50 µg/mL in test [7] was 0%; in test [8], 25%; in test [9], 0%; in test [10] it was 0%. Testing at 100 µg/mL in [11] gave an inhibition of 14%. The molecule also registered an inhibition at 500 µg/mL in [12] of 45%.

`Cc1ccc(N(C(=O)c2nnsc2C)C(C(=O)NC(C)C)c2cccc(C(F)(F)F)c2)cc1F` (stereo not drawn): the inhibition of growth at 50 µg/mL in test [1] stood at 22%; in test [2], 14%; in [3], 4%; in test [4] it was 8%; in test [5] it was 0%; in test [6] it was 36%. The inhibition of growth at 50 µg/mL was determined as 14% in test [7], 25% in [8], 27% in test [9] and 0% in [10]. This molecule also registered an inhibition at 100 µg/mL in test [11] of 19%. For the same molecule, the inhibition at 500 µg/mL in test [12] came out at 51%.

Regarding `Cc1ccc(C(C(=O)NC(C)C)N(C(=O)c2nnsc2C)c2ccc(C)c(F)c2)cc1` (stereo not drawn), the inhibition of growth at 50 µg/mL in test [1] turned out to be 37%; in test [2], 14%; in test [3], 11%; in test [4], 0%; in test [5], 13%; in test [6], 0%. Besides, the inhibition of growth at 50 µg/mL in [7] was found to be 29%; in test [8] it was 25%; in [9], 45%; in [10], 31%. This molecule yielded an inhibition at 100 µg/mL in [11] of 7%. In [12], this molecule gave an inhibition at 500 µg/mL of 31%.

For the molecule `Cc1cccc(C(C(=O)NC(C)C)N(C(=O)c2nnsc2C)c2ccc(C)c(F)c2)c1` (stereo not drawn), the inhibition of growth at 50 µg/mL amounted to 0% in [1]; 0% in test [2]; 0% in test [3]; 0% in test [4]; 13% in [5]; 0% in [6]. The inhibition of growth at 50 µg/mL in test [7] worked out at 0%; in test [8], 25%; in test [9] it was 9%; in test [10], 0%. For the same molecule, testing at 100 µg/mL in test [11] gave an inhibition of 14%. Moreover, testing at 500 µg/mL in test [12] gave an inhibition of 35%.

For the molecule `Cc1ccc(N(C(=O)c2nnsc2C)C(C(=O)NC(C)C)c2ccccc2C)cc1F` (stereo not drawn), the inhibition of growth at 50 µg/mL was determined as 22% in test [1]; 0% in test [2]; 0% in [3]; 0% in test [4]; 31% in test [5]; 27% in test [6]. Besides, the inhibition of growth at 50 µg/mL in test [7] was determined as 50%; in test [8], 0%; in [9], 36%; in test [10], 56%. The molecule further had an inhibition at 100 µg/mL in [11] of 36%. This molecule also displayed an inhibition at 500 µg/mL in [12] of 55%.

For the molecule `Cc1ccc(N(C(=O)c2nnsc2C)C(C(=O)NC(C)C)c2cccc(O)c2)cc1F` (stereo not drawn), the inhibition of growth at 50 µg/mL in test [1] came to 2%; in test [2], 0%; in test [3] it was 0%; in test [4], 0%; in [5], 38%; in test [6], 0%. The inhibition of growth at 50 µg/mL in test [7] turned out to be 14%; in test [8], 11%; in test [9], 0%; in test [10], 0%. In addition, testing at 100 µg/mL in test [11] gave an inhibition of 4%. In test [12], this molecule gave an inhibition at 500 µg/mL of 20%.

On to `Cc1ccc(N(C(=O)c2nnsc2C)C(C(=O)NC(C)C)c2ccccc2O)cc1F` (stereo not drawn), for which the inhibition of growth at 50 µg/mL in [1] is 26%; in [2], 0%; in test [3] it was 41%; in test [4] it was 19%; in test [5] it was 0%; in test [6] it was 50%. Also, the inhibition of growth at 50 µg/mL in test [7] is 50%; in test [8], 0%; in [9], 0%; in test [10], 0%. In test [11], the inhibition at 100 µg/mL was found to be 27%. Besides, 500 µg/mL produced 56% inhibition in test [12].

Consider `Cc1ccc(N(C(=O)c2nnsc2C)C(C(=O)NC2CCCCC2)c2ccccc2)cc1F` (stereo not drawn), for which the inhibition of growth at 50 µg/mL in [1] came out at 0%; in test [2], 0%; in test [3], 65%; in test [4], 69%; in test [5], 38%; in [6] it was 27%. Further, the inhibition of growth at 50 µg/mL in [7] was 0%; in test [8] it was 0%; in [9], 18%; in test [10] it was 25%. This molecule also gave an inhibition at 100 µg/mL in test [11] of 51%. In [12], this molecule had an inhibition at 500 µg/mL of 71%.

As for `Cc1ccc(N(C(=O)c2nnsc2C)C(C(=O)NC2CCCCC2)c2ccc([N+](=O)[O-])cc2)cc1F` (stereo not drawn), the inhibition of growth at 50 µg/mL in test [1] is 2%; in test [2], 0%; in test [3] it was 0%; in test [4], 0%; in [5] it was 50%; in [6], 0%. Also, the inhibition of growth at 50 µg/mL is 14% in test [7], 25% in test [8], 45% in test [9] and 0% in test [10]. This molecule came in with an inhibition at 100 µg/mL in [11] of 8%. Moreover, in test [12], the inhibition at 500 µg/mL is 70%.

Turning to `Cc1ccc(N(C(=O)c2nnsc2C)C(C(=O)NC2CCCCC2)c2cccc([N+](=O)[O-])c2)cc1F` (stereo not drawn), the inhibition of growth at 50 µg/mL in test [1] came to 4%; in test [2], 0%; in [3], 0%; in test [4] it was 0%; in test [5], 44%; in [6], 0%. Besides, the inhibition of growth at 50 µg/mL stood at 0% in [7], 25% in test [8], 0% in test [9] and 0% in [10]. The inhibition at 100 µg/mL in [11] was determined as 9%. In addition, testing at 500 µg/mL in test [12] gave an inhibition of 57%.

For the molecule `Cc1ccc(N(C(=O)c2nnsc2C)C(C(=O)NC(C)C)c2cccc(Cl)c2)cc1F` (stereo not drawn), the inhibition of growth at 50 µg/mL in [1] was 22%; in [2], 0%; in test [3], 4%; in test [4], 0%; in test [5], 0%; in test [6], 0%. Moreover, the inhibition of growth at 50 µg/mL was found to be 0% in test [7], 13% in [8], 0% in [9] and 0% in [10]. For the same molecule, in test [11], the inhibition at 100 µg/mL amounted to 32%. Also, the inhibition at 500 µg/mL in test [12] amounted to 66%.

Take `Cc1ccc(N(C(=O)c2nnsc2C)C(C(=O)NC(C)C)c2ccccc2Cl)cc1F` (stereo not drawn): the inhibition of growth at 50 µg/mL in [1] turned out to be 0%; in test [2] it was 0%; in [3], 0%; in test [4] it was 0%; in test [5] it was 25%; in test [6], 0%. For the same molecule, the inhibition of growth at 50 µg/mL in [7] was 14%; in test [8] it was 0%; in test [9] it was 0%; in test [10], 0%. For the same molecule, the inhibition at 100 µg/mL in [11] worked out at 23%. Moreover, in test [12], the inhibition at 500 µg/mL is 17%.

With `Cc1ccc(N(C(=O)c2nnsc2C)C(C(=O)NC(C)C)c2ccc(F)cc2)cc1F` (stereo not drawn), the inhibition of growth at 50 µg/mL in test [1] is 22%; in test [2], 0%; in test [3] it was 0%; in test [4], 0%; in [5], 0%; in [6], 27%. The inhibition of growth at 50 µg/mL stood at 0% in test [7], 25% in test [8], 0% in [9] and 0% in [10]. This molecule also registered an inhibition at 100 µg/mL in test [11] of 18%. Moreover, in [12], 500 µg/mL produced 51% inhibition.
